Assay results as given in EPA's CvTdb concentration-time database.

What was measured:
[1] = tested on: Rat; test: concentration in plasma after dosing; conditions: 0.25 h; dosed: Wyeth-14643; 2.0 mg/kg; iv; Male; Sprague-Dawley
[2] = tested on: Rat; test: concentration in plasma after dosing; conditions: 5 h; dosed: Bis 2-Chloroethoxy Methane; 20 mg/kg; iv; Male; F344
[3] = tested on: Rat; test: concentration in plasma after dosing; conditions: 2 h; dosed: Bis 2-Chloroethoxy Methane; 40 mg/kg; iv; Male; Harlan Sprague Dawley
[4] = tested on: Rat; test: concentration in heart after dosing; conditions: 10 min; dosed: Bis 2-Chloroethoxy Methane; 20 mg/kg; iv; Male; F344
[5] = tested on: Rat; test: concentration in plasma after dosing; conditions: 6 h; dosed: Bis 2-Chloroethoxy Methane; 20 mg/kg; iv; Female; F344
[6] = tested on: Rat; test: concentration in brain after dosing; conditions: 1 h; dosed: Fluorotelomer alcohol 8+2; 80 mg/kg; oral; Female; Harlan Sprague Dawley
[7] = tested on: Rat; test: concentration in kidney after dosing; conditions: 1 h; dosed: Fluorotelomer alcohol 8+2; 80 mg/kg; oral; Female; Harlan Sprague Dawley
[8] = tested on: Rat; test: concentration in plasma after dosing; conditions: dosed: Fluorotelomer alcohol 8+2, 12 mg/kg, oral, Male, Harlan Sprague Dawley
[9] = tested on: Rat; test: concentration in brain after dosing; conditions: 0.5 h; dosed: Fluorotelomer alcohol 8+2; 80 mg/kg; oral; Female; Harlan Sprague Dawley
[10] = tested on: Rat; test: concentration in plasma after dosing; conditions: 5 min; dosed: Fluorotelomer alcohol 8+2; 12 mg/kg; iv; Male; F344
[11] = tested on: Rat; test: concentration in plasma after dosing; conditions: 6 h; dosed: Di-n-butyl phthalate; 50 mg/kg; oral; Male; Sprague-Dawley
[12] = tested on: Rat; test: concentration in plasma after dosing; conditions: 6 h; dosed: Di-n-butyl phthalate; 20 mg/kg; iv; Male; Sprague-Dawley
[13] = tested on: Rat; test: concentration in plasma after dosing; conditions: dosed: Perfluorodecanoic acid, 2 mg/kg, iv, Male, F344
[14] = tested on: Rat; test: concentration in liver after dosing; conditions: 1848 h; dosed: Perfluorodecanoic acid; 10 mg/kg; oral; Female; Harlan Sprague Dawley
[15] = tested on: Rat; test: concentration in plasma after dosing; conditions: dosed: Perfluorodecanoic acid, 2 mg/kg, oral, Male, Harlan Sprague Dawley
[16] = tested on: Rat; test: concentration in liver after dosing; conditions: 1 h; dosed: Perfluorodecanoic acid; 10 mg/kg; oral; Female; Harlan Sprague Dawley
[17] = tested on: Rat; test: concentration in plasma after dosing; conditions: 22 h; dosed: Primidone; 130 mg/kg; oral; Male; F344
[18] = tested on: Rat; test: concentration in plasma after dosing; conditions: 9 h; dosed: Primidone; 30 mg/kg; oral; Male; F344
[19] = tested on: Rat; test: concentration in thymus after dosing; conditions: 40 min; dosed: Thiodiglycolic Acid; 20 mg/kg; iv; Male; Harlan Sprague Dawley
[20] = tested on: Rat; test: concentration in liver after dosing; conditions: 20 min; dosed: Thiodiglycolic Acid; 20 mg/kg; iv; Female; F344
[21] = tested on: Rat; test: concentration in heart after dosing; conditions: 5.333 h; dosed: Thiodiglycolic Acid; 20 mg/kg; iv; Female; Harlan Sprague Dawley
[22] = tested on: Rat; test: concentration in liver after dosing; conditions: 3 h; dosed: Thiodiglycolic Acid; 20 mg/kg; iv; Female; Harlan Sprague Dawley
[23] = tested on: Rat; test: concentration in thymus after dosing; conditions: 5.333 h; dosed: Thiodiglycolic Acid; 20 mg/kg; iv; Female; Harlan Sprague Dawley
[24] = tested on: Rat; test: concentration in liver after dosing; conditions: 10 min; dosed: Thiodiglycolic Acid; 20 mg/kg; iv; Male; F344
[25] = tested on: Rat; test: concentration in heart after dosing; conditions: 2 h; dosed: Thiodiglycolic Acid; 20 mg/kg; iv; Female; Harlan Sprague Dawley
[26] = tested on: Rat; test: concentration in thymus after dosing; conditions: 20 min; dosed: Thiodiglycolic Acid; 20 mg/kg; iv; Female; F344
[27] = tested on: human; test: concentration in plasma after dosing; negative times count back from the end of exposure; conditions: dosed: trichloroethylene, 100 ppm, inhalation, duration: 4 hr, person
Procedure, shortened: (§1)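 Points were largely digitised from plot screenshots with WebPlotDigitizer or otherwise copied from tables, and they remain in the units each source reported. They come from published in vivo toxicokinetic studies and two structured collections. Sampling and analytical methods follow each source and were often not reported.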

[28] = tested on: Rat; test: concentration in plasma after dosing; conditions: dosed: dichloroacetic acid, 100 mg/kg, oral, Male, F344
[29] = tested on: human; test: amount in urine after dosing (mg cumulative excretion); conditions: dosed: trichloroethylene, inhalation, duration: 8 hr
Procedure, shortened: as §1

Cc1cccc(Nc2cc(Cl)nc(SCC(=O)O)n2)c1C
Conditions	concentration in plasma [ng/mL]
[1]	17400

ClCCOCOCCCl [Bis 2-Chloroethoxy Methane]
Conditions	concentration in heart [ng/g]	concentration in plasma [ng/mL]
[2]	–	36.5
[3]	–	1290
[4]	12300	–
[5]	–	16.9

OCCC(F)(F)C(F)(F)C(F)(F)C(F)(F)C(F)(F)C(F)(F)C(F)(F)C(F)(F)F [Fluorotelomer alcohol 8+2]
Conditions	concentration in brain [ng/g]	concentration in kidney [ng/g]	concentration in plasma [ng/mL]
[6]	3370	–	–
[7]	–	3330	–
[9]	2670	–	–
[10]	–	–	3800

[8]
Conditions	concentration in plasma [ng/mL]
0.75 h	318
12 h	6.78

CCCCOC(=O)c1ccccc1C(=O)O [Mono-n-butyl phthalate]
Conditions	concentration in plasma [ng/mL]
[11]	1890
[12]	601

O=C(O)C(F)(F)C(F)(F)C(F)(F)C(F)(F)C(F)(F)C(F)(F)C(F)(F)C(F)(F)C(F)(F)F [Perfluorodecanoic acid]
concentration in plasma [ng/mL]
Conditions	12 h	24 h	1200 h	1848 h
[13]	–	5510	–	410
[15]	8900	–	1160	–

Conditions	concentration in liver [ng/g]
[14]	27400
[16]	48000

CCC1(c2ccccc2)C(=O)NC(=O)NC1=O [Phenobarbital]
Conditions	concentration in plasma [ng/mL]
[17]	4990
[18]	2930

O=C(O)CSCC(=O)O [Thiodiglycolic Acid]
Conditions	concentration in heart [ng/g]	concentration in liver [ng/g]	concentration in thymus [ng/g]
[19]	–	–	3410
[20]	–	162000	–
[21]	272	–	–
[22]	–	94200	–
[23]	–	–	1080
[24]	–	160000	–
[25]	1420	–	–
[26]	–	–	5640

O=C(O)C(Cl)Cl [dichloroacetic acid]
concentration in plasma [ng/mL]
Conditions	0.25 h	4 h	6 h
[27]	5	7	–
[28]	15500	–	29500

[27], during exposure
Conditions	concentration in plasma [ng/mL]
-3.948 h	4
-3 h	4
-2 h	4
-1 h	4

O=C(O)C(Cl)(Cl)Cl [trichloroacetic acid]
[29]
Conditions	amount in urine
7.504 h, 97 ppm	6.26
7.706 h, 97 ppm	3.69
10.24 h, 54 ppm	5.68
11.01 h, 54 ppm	9.23
23.46 h, 97 ppm	32.7
23.84 h, 97 ppm	36.5
24.26 h, 54 ppm	25.8
24.54 h, 54 ppm	30.2
47.49 h, 97 ppm	113
47.71 h, 97 ppm	101
48.03 h, 54 ppm	88.6
48.27 h, 54 ppm	72
70.31 h, 97 ppm	166
70.67 h, 97 ppm	141
71.68 h, 54 ppm	124
71.91 h, 54 ppm	110
95.13 h, 97 ppm	201
95.58 h, 54 ppm	177
95.7 h, 97 ppm	168
96.05 h, 54 ppm	145
119.2 h, 97 ppm	224
119.67 h, 97 ppm	190
119.76 h, 54 ppm	194
119.83 h, 54 ppm	164
142.97 h, 97 ppm	249
143.27 h, 97 ppm	206
143.82 h, 54 ppm	178
143.83 h, 54 ppm	217
167.26 h, 97 ppm	260
167.56 h, 97 ppm	217
167.82 h, 54 ppm	232
168.41 h, 54 ppm	188
191.33 h, 54 ppm	199
191.56 h, 97 ppm	269
191.61 h, 54 ppm	245
191.66 h, 97 ppm	224
